Source: ChEMBL document CHEMBL1949585, “Design, synthesis and evaluation of telomerase inhibitory, hTERT repressing, and anti-proliferation activities of symmetrical 1,8-disubstituted amidoanthraquinones” (Eur J Med Chem, 2012)
The source made the active and inactive calls. The calls are words filed in the database; no cut-off is given here.

Legend:
[1] = tested on: H1299; assay: Inhibition of human telomerase in H1299 cell lysate at 10 uM by PCR-based telomeric repeat amplification protocol assay; format: cell-free
Outline: (§1)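 TRAP assay on telomerase-active H1299 cell extracts, with RNase A-treated extract as the negative control. Compound was preincubated with extract for 5 min at room temperature before the telomerase extension and PCR amplification. The initial screen used 10 µM, and IC50 came from a dose series.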

[2] = (§2) Inhibition of human telomerase in H1299 cell lysate compound incubated for 5 mins prior to telomerase extension by PCR-based telomeric repeat amplification protocol assay; format: cell-free; outline: as §1
[3] = tested on: H1299; assay: as §2; format: cell-free; outline: as §1
[4] = tested on: H1299; assay: Inhibition of human telomerase in H1299 cell lysate compound incubated post-telomerase extension by PCR-based telomeric repeat amplification protocol assay; format: cell-free
Outline: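 Modified TRAP assay (TRAP-M) to test for interference with Taq polymerase. Compound was added to H1299 extract reactions right after the telomerase extension step and before PCR amplification.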

[5] = Cytotoxicity against human H1299 cells assessed as cell growth at 1 uM after 48 hrs by MTT assay; format: functional; details: NCI-H1299, 48 h, read-out: Activity
Outline: (§3)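 H1299 non-small lung cancer cells were grown in RPMI 1640 with 10% FBS and penicillin/streptomycin at 37 °C in 5% CO2. About 2×10³ cells were seeded per well and held 24 h, then washed with PBS and given fresh medium. Compound, freshly dissolved in DMSO and diluted in complete medium, was added for 48 h. MTT was read at 550 nm after SDS/DMF lysis at 37 °C for 16 h. Values are from three experiments, untreated = 100%, ±SD.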

[6] = Cytotoxicity against human H1299 cells assessed as cell growth at 10 uM after 48 hrs by MTT assay; format: functional; details: NCI-H1299, 48 h, read-out: Activity; outline: as §3
[7] = Cytotoxicity against human H1299 cells assessed as cell growth at 100 uM after 48 hrs by MTT assay; format: functional; details: NCI-H1299, 48 h, read-out: Activity; outline: as §3
[8] = Inhibition of human TERT expression in H1299 cells at 1 uM after 24 hrs by secreted alkaline phosphatase reporter gene assay relative to control; values are per cent of control; details: NCI-H1299
[9] = Inhibition of human TERT expression in H1299 cells at 10 uM after 24 hrs by secreted alkaline phosphatase reporter gene assay relative to control; values are per cent of control; details: NCI-H1299
[10] = Inhibition of human TERT expression in H1299 cells at 100 uM after 24 hrs by secreted alkaline phosphatase reporter gene assay relative to control; values are per cent of control; details: NCI-H1299

## CN(C)CCCCNCCC(=O)Nc1cccc2c1C(=O)c1c(NC(=O)CCNCCCCN(C)C)cccc1C2=O
[1]
  inhibition: Active
[2]
  IC50: 6 µM
[3]
  inhibition: Dose-dependent effect
[4]
  inhibition: Dose-dependent effect
[5]
  growth at 1 µM: 98%
[6]
  growth at 10 µM: 74%
[7]
  growth at 100 µM: 7%
[8]
  level, % of control: 121%
[9]
  level, % of control: 97%
[10]
  level, % of control: 4%
